ChEMBL document CHEMBL3271979, “Inhibition of solid tumors by nitrosoureas. 1. Lewis lung carcinoma” (1977)
Active and inactive are the calls of the source. The calls are words filed in the database; no cut-off is given here.

How the values were obtained:
[1] = Antitumor activity against mouse advanced Lewis lung carcinoma allografted in ip dosed BDF1 mouse assessed as increase in host lifespan administered as single dose on day 6 or 7 post-tumor implantation; format: functional
Summary of the method: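 Advanced Lewis lung model: about 40 mg fragments implanted sc by trocar into BDF1 mice, and mice with tumors of about 400 mg (day 6-7) selected. Tumor weight from calipers, w = ab²/2. Agent given as one ip dose in distilled water or physiological saline. Nontumor-bearing mice received matching doses as toxicity controls.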

[2] = Antitumor activity against mouse early Lewis lung carcinoma allografted in ip dosed BDF1 mouse assessed as disease cure administered as single dose on 1 or 2 days post-tumor implantation measured for 80 days post-drug treatment; format: functional
Summary of the method: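 BDF1 mice implanted sc by trocar with ~40 mg Lewis lung fragments from sterile donor tumors. A single ip dose was given on day 1 or 2 after implant, in water or saline vehicle. Cures were scored in animals observed for at least 80 days after treatment. Drug-toxicity controls were matched non-tumor-bearing mice monitored for body weight and deaths.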

Mus musculus [3] = test: Antitumor activity against mouse advanced Lewis lung carcinoma allografted in ip dosed BDF1 mouse assessed as complete regression of established tumor administered as single dose on day 6 or 7 post-tumor implantation; format: functional, organism-based
Summary of the method: (§1)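 BDF1 mice (C57Blk/6 × DBA/2) implanted sc by trocar with Lewis lung tumor fragments of about 40 mg, taken only from bacteriologically sterile donor tumors. Mice bearing tumors of about 400 mg (day 6-7) were selected. Each received a single ip dose on day 7, at or below the LD10 in normal mice. Groups were of 10 mice. Tumor weight was taken from calipers as w = ab²/2, measured at least twice weekly. Matched non-tumor mice served as toxicity controls.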

[4] = Antitumor activity against mouse early Lewis lung carcinoma allografted in BDF1 mouse assessed as time delay in tumor growth at 38 mg/kg, ip administered as single dose on 1 or 2 days post-tumor implantation; format: functional; settings: route intraperitoneal
Summary of the method: (§2)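 BDF1 mice (C57Blk/6 × DBA/2) implanted sc by trocar with ~40 mg Lewis lung tumor fragments from bacteriologically sterile donors. A single ip dose was given on day 1 or 2, as a solution or suspension in water or saline with suspending agent, at ≤0.5 ml. Tumors were measured by caliper at least twice weekly, with weight = ab²/2. Delay was taken as the days for the tumor to reach 1 g.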

Mus musculus [5] = test: Antitumor activity against mouse advanced Lewis lung carcinoma allografted in ip dosed BDF1 mouse assessed as disease cure administered as single dose on day 6 or 7 post-tumor implantation; format: functional, organism-based; summary of the method: as §1
[6] = Antitumor activity against mouse early Lewis lung carcinoma allografted in BDF1 mouse assessed as increase in host life span at 57 mg/kg, ip administered as single dose on 1 or 2 days post-tumor implantation; format: functional; settings: route intraperitoneal
Summary of the method: (§3)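 BDF1 mice (C57Blk/6 × DBA/2) implanted sc by trocar with ~40 mg Lewis lung tumor fragments from bacteriologically sterile donor tumors. Single ip dose on day 1 or 2, as a solution or suspension in water (CMC or gum acacia) or saline (HPC or Tween 80). Read-out is […]. Same-dose toxicity controls were run in nontumor-bearing mice.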

[7] = Antitumor activity against mouse advanced Lewis lung carcinoma allografted in BDF1 mouse assessed as increase in host life span at 55 mg/kg, ip administered as single dose on 7th day post-tumor implantation; format: functional; settings: route intraperitoneal
Summary of the method: (§4)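 BDF1 mice (C57Blk/6 × DBA/2) implanted sc by trocar with about 40 mg Lewis lung tumor fragments from bacteriologically sterile donors. Advanced-disease groups held tumors of about 400 mg by day 6-7, sized by caliper (w = ab²/2). Single ip injection on day 7, in water or saline vehicle, at or below the LD10 in normal mice. Tumors measured at least twice weekly.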

[8] = Ratio of ED50 for antitumor activity against mouse L1210 cells allografted in ip dosed mouse to LD10 for mouse
[9] = Antitumor activity against mouse early Lewis lung carcinoma allografted in BDF1 mouse assessed as time delay in tumor growth at 57 mg/kg, ip administered as single dose on 1 or 2 days post-tumor implantation; format: functional; settings: route intraperitoneal; summary of the method: as §2
Mus musculus [10] = test: Antitumor activity against mouse advanced Lewis lung carcinoma allografted in BDF1 mouse assessed as complete regression of established tumor at 55 mg/kg, ip administered as single dose on 7th day post-tumor implantation; format: functional, organism-based; set-up: dose 55 mg/kg; summary of the method: as §1
[11] = Antitumor activity against mouse early Lewis lung carcinoma allografted in BDF1 mouse assessed as increase in host life span at 38 mg/kg, ip administered as single dose on 1 or 2 days post-tumor implantation; format: functional; settings: route intraperitoneal; summary of the method: as §3
Mus musculus [12] = test: Antitumor activity against mouse advanced Lewis lung carcinoma allografted in BDF1 mouse assessed as disease cure at 55 mg/kg, ip administered as single dose on 7th day post-tumor implantation measured for 80 days post-drug treatment; format: functional, organism-based; set-up: dose 55 mg/kg; summary of the method: as §1
Mus musculus [13] = test: Antitumor activity against mouse advanced Lewis lung carcinoma allografted in BDF1 mouse assessed as disease cure at 16 mg/kg, ip administered as single dose on 7th day post-tumor implantation measured for 80 days post-drug treatment; format: functional, organism-based; set-up: dose 16 mg/kg; summary of the method: as §1
[14] = Antitumor activity against mouse advanced Lewis lung carcinoma allografted in BDF1 mouse assessed as increase in host life span at 25 mg/kg, ip administered as single dose on 7th day post-tumor implantation; format: functional; settings: route intraperitoneal; summary of the method: as §4
[15] = Antitumor activity against mouse early Lewis lung carcinoma allografted in BDF1 mouse assessed as increase in host life span at 26 mg/kg, ip administered as single dose on 1 or 2 days post-tumor implantation; format: functional; settings: route intraperitoneal; summary of the method: as §3
[16] = Antitumor activity against mouse early Lewis lung carcinoma allografted in BDF1 mouse assessed as time delay in tumor growth at 60 mg/kg, ip administered as single dose on 1 or 2 days post-tumor implantation; format: functional; settings: route intraperitoneal; summary of the method: as §2
[17] = Antitumor activity against mouse advanced Lewis lung carcinoma allografted in BDF1 mouse assessed as increase in host life span at 16 mg/kg, ip administered as single dose on 7th day post-tumor implantation; format: functional; settings: route intraperitoneal; summary of the method: as §4
[18] = Antitumor activity against mouse early Lewis lung carcinoma allografted in BDF1 mouse assessed as increase in host life span at 60 mg/kg, ip administered as single dose on 1 or 2 days post-tumor implantation; format: functional; settings: route intraperitoneal; summary of the method: as §3
Mus musculus [19] = test: Antitumor activity against mouse advanced Lewis lung carcinoma allografted in BDF1 mouse assessed as complete regression of established tumor at 37 mg/kg, ip administered as single dose on 7th day post-tumor implantation; format: functional, organism-based; set-up: dose 37 mg/kg; summary of the method: as §1
[20] = Antitumor activity against mouse early Lewis lung carcinoma allografted in BDF1 mouse assessed as time delay in tumor growth at 40 mg/kg, ip administered as single dose on 1 or 2 days post-tumor implantation; format: functional; settings: route intraperitoneal; summary of the method: as §2
Mus musculus [21] = test: Antitumor activity against mouse advanced Lewis lung carcinoma allografted in BDF1 mouse assessed as complete regression of established tumor at 25 mg/kg, ip administered as single dose on 7th day post-tumor implantation; format: functional, organism-based; set-up: dose 25 mg/kg; summary of the method: as §1
Mus musculus [22] = test: Antitumor activity against mouse advanced Lewis lung carcinoma allografted in BDF1 mouse assessed as disease cure at 25 mg/kg, ip administered as single dose on 7th day post-tumor implantation measured for 80 days post-drug treatment; format: functional, organism-based; set-up: dose 25 mg/kg; summary of the method: as §1
Mus musculus [23] = test: Antitumor activity against mouse advanced Lewis lung carcinoma allografted in BDF1 mouse assessed as complete regression of established tumor at 16 mg/kg, ip administered as single dose on 7th day post-tumor implantation; format: functional, organism-based; set-up: dose 16 mg/kg; summary of the method: as §1
Mus musculus [24] = test: Antitumor activity against mouse advanced Lewis lung carcinoma allografted in BDF1 mouse assessed as disease cure at 37 mg/kg, ip administered as single dose on 7th day post-tumor implantation measured for 80 days post-drug treatment; format: functional, organism-based; set-up: dose 37 mg/kg; summary of the method: as §1
[25] = Antitumor activity against mouse early Lewis lung carcinoma allografted in BDF1 mouse assessed as increase in host life span at 40 mg/kg, ip administered as single dose on 1 or 2 days post-tumor implantation; format: functional; settings: route intraperitoneal; summary of the method: as §3
[26] = Antitumor activity against mouse advanced Lewis lung carcinoma allografted in BDF1 mouse assessed as increase in host life span at 37 mg/kg, ip administered as single dose on 7th day post-tumor implantation; format: functional; settings: route intraperitoneal; summary of the method: as §4
[27] = Antitumor activity against mouse early Lewis lung carcinoma allografted in BDF1 mouse assessed as time delay in tumor growth at 26 mg/kg, ip administered as single dose on 1 or 2 days post-tumor implantation; format: functional; settings: route intraperitoneal; summary of the method: as §2
[28] = Antitumor activity against mouse advanced Lewis lung carcinoma allografted in BDF1 mouse assessed as increase in host life span at 12 mg/kg, ip administered as single dose on 7th day post-tumor implantation; format: functional; settings: route intraperitoneal; summary of the method: as §4
[29] = Antitumor activity against mouse advanced Lewis lung carcinoma allografted in BDF1 mouse assessed as increase in host life span at 18 mg/kg, ip administered as single dose on 7th day post-tumor implantation; format: functional; settings: route intraperitoneal; summary of the method: as §4
Mus musculus [30] = test: Antitumor activity against mouse advanced Lewis lung carcinoma allografted in BDF1 mouse assessed as disease cure at 12 mg/kg, ip administered as single dose on 7th day post-tumor implantation measured for 80 days post-drug treatment; format: functional, organism-based; set-up: dose 12 mg/kg; summary of the method: as §1
Mus musculus [31] = test: Antitumor activity against mouse advanced Lewis lung carcinoma allografted in BDF1 mouse assessed as disease cure at 18 mg/kg, ip administered as single dose on 7th day post-tumor implantation measured for 80 days post-drug treatment; format: functional, organism-based; set-up: dose 18 mg/kg; summary of the method: as §1
L1210 = test: Antitumor activity against mouse L1210 cells allografted in ip dosed mouse assessed as disease cure administered as single dose; format: functional, organism-based
Mus musculus [32] = test: Antitumor activity against mouse advanced Lewis lung carcinoma allografted in BDF1 mouse assessed as complete regression of established tumor at 12 mg/kg, ip administered as single dose on 7th day post-tumor implantation; format: functional, organism-based; set-up: dose 12 mg/kg; summary of the method: as §1
Mus musculus [33] = test: Antitumor activity against mouse advanced Lewis lung carcinoma allografted in BDF1 mouse assessed as complete regression of established tumor at 18 mg/kg, ip administered as single dose on 7th day post-tumor implantation; format: functional, organism-based; set-up: dose 18 mg/kg; summary of the method: as §1

SMILES: O=NN(CCCl)C(=O)N[C@H]1CCCC[C@@H]1Cl (relative stereo)
- ILS [1]: >25%
- Activity [2]: 10%
- inhibition (Mus musculus [3]): inactive
- Time [4]: 3.3 days
- Activity (Mus musculus [5]): inactive
- ILS at 57 mg/kg [6]: 38%
- ILS at 55 mg/kg [7]: 18%
- Ratio [8]: 0.6
- Time [9]: 2.5 days
- inhibition (Mus musculus [10]): inactive
- ILS at 38 mg/kg [11]: 43%
- Activity (Mus musculus [12]): inactive

SMILES: CO[C@H]1CC[C@H](NC(=O)N(CCCl)N=O)CC1
- ILS [1]: >25%
- Activity (Mus musculus [13]): inactive
- inhibition (Mus musculus [3]): inactive
- ILS at 25 mg/kg [14]: 29%
- Activity (Mus musculus [5]): inactive
- ILS at 26 mg/kg [15]: 18%
- Time [16]: 9.5 days
- ILS at 16 mg/kg [17]: 20%
- ILS at 60 mg/kg [18]: 18%
- inhibition (Mus musculus [19]): inactive
- Time [20]: 2 days
- inhibition (Mus musculus [21]): inactive
- Activity (Mus musculus [22]): inactive
- inhibition (Mus musculus [23]): inactive
- Activity (Mus musculus [24]): inactive
- ILS at 40 mg/kg [25]: 0%
- ILS at 37 mg/kg [26]: 29%
- Time [27]: 0 days

SMILES: CC(=O)OC[C@H]1CC[C@H](NC(=O)N(CCCl)N=O)CC1
- ILS [1]: >25%
- Activity [2]: 10%
- inhibition (Mus musculus [3]): inactive
- Activity (Mus musculus [5]): inactive
- ILS at 12 mg/kg [28]: 26%
- ILS at 18 mg/kg [29]: 65%
- Activity (Mus musculus [30]): inactive
- Activity (Mus musculus [31]): inactive
- Activity (L1210): inactive
- inhibition (Mus musculus [32]): inactive
- inhibition (Mus musculus [33]): inactive
